Published values gathered from unrelated publications.
rep main protease: Replicase polyprotein 1ab, main protease (rep, Severe acute respiratory syndrome coronavirus 2, UniProt P0DTD1)
HRH2: Histamine H2 receptor (HRH2, Homo sapiens, UniProt P25021)
MAL12: Alpha-glucosidase MAL12 (MAL12, Saccharomyces cerevisiae S288c, UniProt P53341)
ADRA1A: Alpha-1A adrenergic receptor (ADRA1A, Homo sapiens, UniProt P35348)

`O=C(O)c1cc(O)c(O)c(O)c1` gave a kinact/KI of 205 M⁻¹ s⁻¹ (rep main protease; enzyme activity; inhibitor).
With `[2H]c1c([2H])c([C@]2([2H])CCCN2C(=O)C(C)(C)Oc2ccc3cn[nH]c3c2)c([2H])c([2H])c1C([2H])([2H])[2H]` the remaining binding was 59% (Homeodomain-interacting protein kinase 4 (HIPK4, Homo sapiens, UniProt Q8NE63); binding; competition with immobilised ligand; 1 µM).
With `CN1CCC[C@H]1c1cccnc1` the inhibition was 3.47% (HRH2; ligand displacement; 50 µM).
With `CN1C(=S)N(c2ccccc2)C(=O)/C1=C1/C(=O)N(C)c2ccc(Cl)cc21` the inhibition was 11.9% (MAL12; enzyme activity; inhibitor; absorbance; 25 µM).
For `COc1ccc(-c2cc(=O)c3c(O)cc(OC)cc3o2)cc1`, the inhibition was 10.6% (rep main protease; enzyme activity; inhibitor; 100 µM).
`c1cncc([C@@H]2CCCN2)c1` has an inhibition of -6.37% (HRH2; ligand displacement; 50 µM).
`COc1cc(O)c2c(=O)c(OC)c(-c3ccc(OC)c(OC)c3)oc2c1` has an inhibition of 5.84% (rep main protease; enzyme activity; inhibitor; 10 µM).
`O=C(O[C@@H]1Cc2c(O)cc(O)cc2O[C@@H]1c1ccc(O)c(O)c1)c1cc(O)c(O)c(O)c1` gave a kinact of 1.83e-05 s⁻¹ (rep main protease; enzyme activity; inhibitor).
With `CC(C)CC(=O)OC[C@H]1O[C@@](C#N)(c2ccc3c(N)ncnn23)[C@H](O)[C@@H]1O` the inhibition was 3% (ADRA1A; cell-free assay; 20 µM).
For `CN1C(=O)/C(=N\Nc2ncc(-c3cc4ccccc4oc3=O)s2)c2cc(Cl)ccc21`, the inhibition was 17.4% (MAL12; enzyme activity; inhibitor; absorbance; 25 µM).
The inhibition of `CCOC(=O)Cc1c2c3c(cc(OC)c(OC)c3c3cc(OC)c(OC)cc13)CCN2C` is reported as 13% (ADRA1A; ligand displacement; radioligand; 10 µM).
The inhibition of `CCc1ccc(N2C(=O)/C(=C3/C(=O)N(C)c4ccc(Cl)cc43)NC2=S)cc1` is reported as 14.6% (MAL12; enzyme activity; inhibitor; absorbance; 25 µM).
With `COc1cc(O)c2c(=O)c(OC)c(-c3ccccc3)oc2c1` the inhibition was 3.04% (rep main protease; enzyme activity; inhibitor; 10 µM).
`COc1cc2c(cc1OC)-c1c(OC)c(OC)cc3c1[C@H](C2)N(C)CC3` has an inhibition of 82% (ADRA1A; ligand displacement; radioligand; 10 µM).
For `O=c1c(O)c(-c2cc(O)c(O)c(O)c2)oc2cc(O)cc(O)c12`, the inhibition was 100% (rep main protease; enzyme activity; inhibitor; 100 µM).
The kinact/KI of `O=c1c(O)c(-c2ccc(O)cc2)oc2c(O)c(O)cc(O)c12` is reported as 20.3 M⁻¹ s⁻¹ (rep main protease; enzyme activity; inhibitor).
